Source: ChEMBL document CHEMBL4130626, “α-Arylidene Diacylglycerol-Lactones (DAG-Lactones) as Selective Ras Guanine-Releasing Protein 3 (RasGRP3) Ligands” (J Med Chem, 2018)

Assays:
Type in all cases: cell-based
[1] = biological target: T1, Ras guanyl-releasing protein 3 (Homo sapiens, UniProt Q8IV61); experiment: Activation of GFP-tagged RasGRP3 (unknown origin) expressed in HEK293 cells after 30 mins by immunoblot method
T1 sequence (Q8IV61 whole entry): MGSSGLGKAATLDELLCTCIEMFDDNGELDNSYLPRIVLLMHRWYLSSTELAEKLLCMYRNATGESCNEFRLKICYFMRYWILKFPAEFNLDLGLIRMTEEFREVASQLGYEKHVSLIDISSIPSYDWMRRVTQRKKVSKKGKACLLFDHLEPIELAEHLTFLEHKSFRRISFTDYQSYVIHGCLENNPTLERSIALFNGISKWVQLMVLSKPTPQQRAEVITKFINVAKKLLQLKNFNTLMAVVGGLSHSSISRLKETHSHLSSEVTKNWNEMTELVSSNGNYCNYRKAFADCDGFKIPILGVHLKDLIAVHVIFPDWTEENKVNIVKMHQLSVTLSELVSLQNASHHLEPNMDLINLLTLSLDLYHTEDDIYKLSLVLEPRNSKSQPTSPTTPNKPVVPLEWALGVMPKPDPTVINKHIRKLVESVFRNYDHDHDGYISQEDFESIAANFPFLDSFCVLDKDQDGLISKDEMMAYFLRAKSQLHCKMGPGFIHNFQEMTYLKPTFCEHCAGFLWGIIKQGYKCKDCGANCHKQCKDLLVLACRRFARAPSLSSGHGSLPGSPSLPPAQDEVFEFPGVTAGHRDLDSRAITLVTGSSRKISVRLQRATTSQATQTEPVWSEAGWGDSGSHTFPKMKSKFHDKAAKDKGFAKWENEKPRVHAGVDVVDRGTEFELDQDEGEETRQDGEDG
Method in brief: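 HEK293 cells grown in EMEM + 10% FBS, transfected after 48 h with GFP-RasGRP3 (Lipofectamine Plus). Treated 30 min at 37 °C, 5% CO2, with half-log increasing concentrations up to 10 µM, 1000 nM PMA or DMSO. Active Ras pulled down from lysates on Raf1-RBD agarose (60 min, 4 °C), immunoblotted with anti-Pan-Ras. Band intensity normalised to 1000 nM PMA. EC50 is the mean of n = 3.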

[2] = biological target: Protein kinase C delta type (Homo sapiens, UniProt Q05655); experiment: Activation of PKCdelta (unknown origin) expressed in HEK293 cells harboring GFP-tagged RasGRP3 assessed as phosphorylation at ser299 residues after 30 mins by immunoblot method
Method in brief: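 Cells are GFP-RasGRP3-transfected HEK293, grown in EMEM + 10% FBS. Exposed 30 min at 37 °C, 5% CO2, to half-log concentrations up to 10 µM, 1000 nM PMA or DMSO. Lysed in RIPA with protease and phosphatase inhibitors. 50 µg protein run on 10% SDS-PAGE and blotted for phospho-PKCδ S299; anti-GFP used as loading control. Signal normalised to 1000 nM PMA. EC50 is the mean of n = 3.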

[3] = species: Homo sapiens; experiment: Selectivity ratio of EC50 for PKCdelta (unknown origin) expressed in HEK293 cells harboring GFP-tagged RasGRP3 to EC50 for GFP-tagged RasGRP3 (unknown origin) expressed in HEK293 cells
Method in brief: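 One EC50 comes from PKCδ S299 phosphorylation on immunoblot, the other from Ras-GTP pulled down on Raf1-RBD. Both signals normalised to 1000 nM PMA. EC50s above 10 µM are extrapolated.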

Protein kinase C delta type, sequence (Q05655 whole entry): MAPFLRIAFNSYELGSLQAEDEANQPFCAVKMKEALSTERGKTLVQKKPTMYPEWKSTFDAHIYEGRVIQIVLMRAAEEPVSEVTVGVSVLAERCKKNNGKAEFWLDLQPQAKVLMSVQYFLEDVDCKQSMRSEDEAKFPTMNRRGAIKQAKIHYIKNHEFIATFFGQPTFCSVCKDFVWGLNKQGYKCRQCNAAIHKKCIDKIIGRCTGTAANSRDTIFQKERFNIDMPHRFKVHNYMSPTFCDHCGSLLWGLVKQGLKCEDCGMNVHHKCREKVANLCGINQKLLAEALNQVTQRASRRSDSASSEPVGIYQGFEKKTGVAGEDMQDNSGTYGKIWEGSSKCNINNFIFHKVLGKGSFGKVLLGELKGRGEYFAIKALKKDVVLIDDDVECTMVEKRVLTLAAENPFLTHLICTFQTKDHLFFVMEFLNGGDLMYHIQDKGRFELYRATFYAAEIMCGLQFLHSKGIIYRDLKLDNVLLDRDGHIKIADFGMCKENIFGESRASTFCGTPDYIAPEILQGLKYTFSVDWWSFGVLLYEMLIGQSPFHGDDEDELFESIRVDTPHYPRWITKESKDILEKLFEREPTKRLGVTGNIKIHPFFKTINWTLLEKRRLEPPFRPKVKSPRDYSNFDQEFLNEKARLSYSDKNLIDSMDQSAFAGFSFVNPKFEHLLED

Q: Which results are given for CCCCCCCCCCCCCC(=O)O[C@@H]1[C@@H](C)[C@@]2(O)[C@@H](C=C(CO)C[C@]3(O)C(=O)C(C)=C[C@@H]23)[C@@H]2C(C)(C)[C@]12OC(C)=O [PHORBOL MYRISTATE ACETATE]?
A: EC50 [1]: 82 nM; EC50 [2]: 290 nM; Ratio EC50 [3]: 3.5
